Source: ChEMBL document CHEMBL3593179, “Benzoic acid derivatives with improved antifungal activity: Design, synthesis, structure-activity relationship (SAR) and CYP53 docking studies” (2015)
Active and inactive are the calls of the source. The rule behind the calls is not given here.

Columns and labels:
[1] = tested on: Curvularia lunata; experiment: Antifungal activity against Cochliobolus lunatus strain MUCL 38696 at 100 uM by growth based assay; type: functional, organism-based
How it was run: (§1)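 Mycelial discs cut from 5-day-old cultures were placed centrally on MEA (Blakeslee's formula) agar plates containing inhibitor at 0.1 mM final concentration or solvent control. Plates were incubated at 28°C and growth was scored daily. Radial growth rate (RGR) and initial growth inhibition (IGI) were derived and expressed as percent of the matching solvent control. Each compound was tested in triplicate.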

[2] = tested on: Pleurotus ostreatus; experiment: Antifungal activity against Pleurotus ostreatus Plo5 at 100 uM by growth based assay; type: functional; how it was run: as §1
[3] = tested on: Aspergillus niger; experiment: Antifungal activity against Aspergillus niger N402 cspA1 at 100 uM by growth based assay; type: functional; how it was run: as §1

SMILES	inhibition [1]	also measured
Cc1cc(C=O)c(C)n1-c1ccc(C(=O)O)cc1	inactive	–
O=C(O)c1ccc(-c2ccc(C(=O)O)cc2)cc1	inactive	–
O=C(O)c1ccc(-c2ccsc2)cc1	Active	inhibition at 100 µM [2]: 75%
Cc1cc(C)n(-c2ccc(C(=O)O)cc2)n1	inactive	–
CC1CCN(c2ccc(C(=O)O)cc2)CC1	Active	–
Cc1cc(C)n(-c2ccc(S(=O)(=O)O)cc2)n1	inactive	–
O=C(O)c1ccc(N2CCCC2)cc1Cl	inactive	inhibition [3]: Active
O=C(O)c1ccc(N2CCCC2)cc1	inactive	–
O=C(O)c1ccc(N2CCCC2)nc1	inactive	–
O=C(O)c1ccc(-c2cccs2)cc1	Active	inhibition [2]: Active; inhibition [3]: Active
O=C(O)c1ccc(-c2ccc(Cl)c(Cl)c2)cc1	–	inhibition [3]: inactive
O=C(O)c1ccc(N2CCCCC2)cc1Cl	inactive	–
O=C(O)c1ccc(-c2ccc(Cl)cc2)cc1	–	inhibition [3]: inactive
O=C(O)c1ccc(C(=O)O)cc1	inactive	–
O=C(O)c1ccc(CN2CCCC2)cc1	inactive	–
Cc1cc(C(=O)O)ccc1-n1c(C)ccc1C	inactive	–

SMILES	inhibition [1]	also measured
Cc1ccc(C)n1-c1ccc(C(=O)O)cc1	inactive	–
Cc1ccn(-c2ccc(C(=O)O)c(Cl)c2)n1	inactive	–
O=C(O)c1ccc(-c2ccc(Cl)c(F)c2)cc1	Active	inhibition at 100 µM [2]: 75%; inhibition at 100 µM [3]: 30%
O=C(O)c1ncc(N2CCCC2)cc1Cl	inactive	–
O=C(O)c1ccc(C2CCCCC2)cc1	inactive	–
O=C(O)c1ccc(-n2cccc2)cc1	Active	inhibition [2]: inactive; inhibition [3]: Active
O=C(O)c1ccc(-c2ccc(F)cc2)cc1	Active	inhibition at 100 µM [2]: 75%; inhibition [3]: Active
O=C(O)c1ccc2ccccc2c1	inactive	–
O=C(O)c1ccc(F)cc1	inactive	–
Cn1ccc(-c2ccc(C(=O)O)cc2)n1	inactive	–
O=C(O)c1ccc(-c2cccc(F)c2)cc1	Active	inhibition [3]: Active
Cc1cc(C(=O)O)ccc1-n1cccc1	–	inhibition [2]: inactive
O=C(O)c1ccc(-c2cc(F)c(F)cc2F)cc1	Active	inhibition [3]: Active
CC(=O)c1cc(C)n(-c2ccc(C(=O)O)cc2)c1C	inactive	–
O=S(=O)(O)c1cc[n+](-c2ccc(Cl)cc2)cc1	inactive	–
O=C(O)c1ccc(N2CCCC2=O)cc1	inactive	–
